8 molecules from ChEMBL document CHEMBL2057112, “Enamino-oxindole HIV protease inhibitors” (Bioorg Med Chem Lett, 2012) can be followed below.

Structures are written as SMILES.

Experiment [1] deals with Human immunodeficiency virus 1. In words: Antiviral activity against Human immunodeficiency virus 1 HXB2 expressing protease M8 mutant infected in human MT4 cells after 5 days by MTT assay. It is filed as functional, organism-based. As to conditions: Human immunodeficiency virus 1, HXB2, MT4, 120 h.
Experiment [2] is described as follows: Inhibition of Human immunodeficiency virus protease M10 mutant expressed in Escherichia coli using ArgGlu(EDANS)SerGlnAsnTyrProIleValGlnLys(DABCYL)Arg as substrate preincubated with compound for 0.5 to 1 min measured by fluorometric analysis at pH 6.5.
Experiment [3] relates to Human immunodeficiency virus 1. In words: Antiviral activity against Human immunodeficiency virus 1 HXB2 expressing wild type protease infected in human MT4 cells after 5 days by MTT assay. It is filed as functional, organism-based. To be noted: Human immunodeficiency virus 1, HXB2, MT4, 120 h.
The nature of experiment [4]: Inhibition of Human immunodeficiency virus protease M8 mutant expressed in Escherichia coli using ArgGlu(EDANS)SerGlnAsnTyrProIleValGlnLys(DABCYL)Arg as substrate preincubated with compound for 0.5 to 1 min measured by fluorometric analysis at pH 6.5.
For experiment [5], the system named is Human immunodeficiency virus 1. In words: Antiviral activity against Human immunodeficiency virus 1 HXB2 expressing protease M4 mutant infected in human MT4 cells after 5 days by MTT assay. As to conditions: Human immunodeficiency virus 1, HXB2, MT4, 120 h. The format is functional, organism-based. In short, it runs like this:
(§1)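 MT-4 cells (AIDS Research and Reference Reagent Program) exposed to 50% tissue culture infective doses (TCID₅₀) of virus with various concentrations of test compound for 5 days. MTT solution then added and absorbance measured. Mutant strains carry 10–17 resistance mutations with phenotypic resistance to marketed PIs; all include I84V except M7. IC₅₀ reported.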

The test system of experiment [6] is Human immunodeficiency virus 1. In words: Antiviral activity against Human immunodeficiency virus 1 HXB2 expressing protease M9 mutant infected in human MT4 cells after 5 days by MTT assay. The format is functional, organism-based. As to conditions: Human immunodeficiency virus 1, HXB2, MT4, 120 h.
Experiment [7] has as its system Human immunodeficiency virus 1. In words: Antiviral activity against Human immunodeficiency virus 1 HXB2 expressing protease M3 mutant infected in human MT4 cells after 5 days by MTT assay. The format is functional, organism-based. As to conditions: Human immunodeficiency virus 1, HXB2, MT4, 120 h. In short, it runs like this: as §1
Experiment [8] in a line: Inhibition of wild type Human immunodeficiency virus protease expressed in Escherichia coli using ArgGlu(EDANS)SerGlnAsnTyrProIleValGlnLys(DABCYL)Arg as substrate preincubated with compound for 0.5 to 1 min measured by fluorometric analysis at pH 6.5.
In experiment [9] the test system is Human immunodeficiency virus 1. In words: Antiviral activity against Human immunodeficiency virus 1 HXB2 expressing protease M5 mutant infected in human MT4 cells after 5 days by MTT assay. The format is functional, organism-based. To be noted: Human immunodeficiency virus 1, HXB2, MT4, 120 h. The essentials: as §1
Experiment [10] concerns Human immunodeficiency virus 1. In words: Antiviral activity against Human immunodeficiency virus 1 HXB2 expressing protease M10 mutant infected in human MT4 cells after 5 days by MTT assay. It is filed as functional, organism-based. As to conditions: Human immunodeficiency virus 1, HXB2, MT4, 120 h.
Experiment [11] deals with Human immunodeficiency virus 1. In words: Antiviral activity against Human immunodeficiency virus 1 HXB2 expressing protease M6 mutant infected in human MT4 cells after 5 days by MTT assay. The format is functional, organism-based. To be noted: Human immunodeficiency virus 1, HXB2, MT4, 120 h. In short, it runs like this:
as §1

Experiment [12] is described as follows: Inhibition of Human immunodeficiency virus protease M9 mutant expressed in Escherichia coli using ArgGlu(EDANS)SerGlnAsnTyrProIleValGlnLys(DABCYL)Arg as substrate preincubated with compound for 0.5 to 1 min measured by fluorometric analysis at pH 6.5.
Experiment [13] has as its system Human immunodeficiency virus 1. In words: Antiviral activity against Human immunodeficiency virus 1 HXB2 expressing protease M7 mutant infected in human MT4 cells after 5 days by MTT assay. To be noted: Human immunodeficiency virus 1, HXB2, MT4, 120 h. It is filed as functional, organism-based. The essentials:
as §1

For the molecule `CC(C)CN(C[C@@H](O)[C@H](Cc1ccccc1)NC(=O)O[C@H]1CO[C@H]2OCC[C@H]21)S(=O)(=O)c1ccc(N)cc1`, the IC50 in experiment [1] stood at 16 nM; in experiment [3], 3 nM; in experiment [5], 30 nM; in experiment [6] it was 25 nM; in experiment [7], 11 nM; in [9], 22 nM. Besides, the IC50 was 130 nM in experiment [10], 10 nM in experiment [11] and 3.2 nM in [13]. In addition, the Ki is 1 nM in experiment [2], 0.25 nM in experiment [4], under 0.1 nM in experiment [8] and under 0.3 nM in experiment [12].

For the molecule `CC(C)CN(C[C@@H](O)[C@H](Cc1ccccc1)NC(=O)O[C@H]1CO[C@H]2OCC[C@H]21)S(=O)(=O)c1ccc2c(c1)CCN2`, the IC50 in experiment [1] worked out at 107 nM; in [3], 3.9 nM; in [5], 175 nM; in [6], 190 nM; in experiment [7], 80 nM; in experiment [9], 120 nM. Further, the results for the IC50 in experiment [10], in experiment [11] and in [13] were 1700 nM, 30 nM and 7.5 nM, respectively. Moreover, the Ki in [2] worked out at 10 nM; in [4] it was 0.63 nM; in experiment [8], 0.12 nM; in experiment [12], 1.5 nM.

Regarding `CC(C)CNC=C1C(=O)Nc2ccc(S(=O)(=O)N(CC(C)C)C[C@@H](O)[C@H](Cc3ccccc3)NC(=O)O[C@H]3CO[C@H]4OCC[C@H]43)cc21` (mixture of isomers), the IC50 stood at 16 nM in [1]; 7.5 nM in [3]; 15 nM in experiment [5]; 9.5 nM in experiment [6]; 8 nM in experiment [7]; 9 nM in experiment [9]. The IC50 was determined as 33 nM in [10], 9 nM in experiment [11] and 2.1 nM in experiment [13]. For the same molecule, the Ki in experiment [2] is under 1 nM; in experiment [8] it was under 0.1 nM; in [12], under 0.3 nM.

With `CNC(C)=C1C(=O)Nc2ccc(S(=O)(=O)N(CC(C)C)C[C@@H](O)[C@H](Cc3ccccc3)NC(=O)O[C@H]3CO[C@H]4OCC[C@H]43)cc21` (mixture of isomers), the IC50 in experiment [1] came out at 29 nM; in experiment [3] it was 10 nM; in experiment [5], 16 nM; in experiment [6] it was 17 nM; in experiment [7], 12 nM; in [9], 18 nM. For the same molecule, the IC50 in experiment [10] was 56 nM; in [11] it was 20 nM; in experiment [13], 5 nM. The values for the inhibitory constant (Ki) in experiment [2], in experiment [8] and in experiment [12] were under 1 nM, under 0.1 nM and under 0.3 nM, respectively.

In the case of `CCCCNC=C1C(=O)Nc2ccc(S(=O)(=O)N(CC(C)C)C[C@@H](O)[C@H](Cc3ccccc3)NC(=O)O[C@H]3CO[C@H]4OCC[C@H]43)cc21` (mixture of isomers), the IC50 in experiment [1] was 25 nM; in [3], 13 nM; in experiment [5], 28 nM; in experiment [6], 11 nM; in [7], 15 nM; in experiment [9] it was 18 nM. Besides, the IC50 in [10] amounted to 40 nM; in experiment [11], 32 nM; in experiment [13] it was 5 nM. The Ki in experiment [2] was under 1 nM; in experiment [8], under 0.1 nM; in [12], under 0.3 nM.

As to `CC(C)CN(C[C@@H](O)[C@H](Cc1ccccc1)NC(=O)O[C@H]1CO[C@H]2OCC[C@H]21)S(=O)(=O)c1ccc2c(c1)C(=CNCC(C)(C)C)C(=O)N2` (mixture of isomers), the IC50 came out at 13 nM in experiment [1]; 4.5 nM in [3]; 8.8 nM in experiment [5]; 9.5 nM in experiment [6]; 8 nM in experiment [7]; 7 nM in experiment [9]. For the same molecule, the IC50 worked out at 27 nM in [10], 6 nM in experiment [11] and 1.5 nM in [13]. Moreover, the values for the Ki in experiment [2], in experiment [8] and in experiment [12] were under 1 nM, under 0.1 nM and under 0.3 nM, respectively.

`CC(C)CN(C[C@@H](O)[C@H](Cc1ccccc1)NC(=O)O[C@H]1CO[C@H]2OCC[C@H]21)S(=O)(=O)c1ccc2c(c1)C(=CNC1CCC1)C(=O)N2` (mixture of isomers): the IC50 in experiment [1] stood at 30 nM; in [3], 17 nM; in experiment [5], 36 nM; in experiment [6] it was 31 nM; in [7], 31 nM; in experiment [9], 33 nM. For the same molecule, the IC50 turned out to be 115 nM in experiment [10], 32 nM in experiment [11] and 7 nM in [13]. Also, the Ki in [2] is 1.2 nM; in experiment [8], under 0.1 nM; in experiment [12] it was under 0.3 nM.

Regarding `COC(=O)N[C@H](C(=O)N[C@@H](Cc1ccccc1)[C@@H](O)CN(Cc1ccc(-c2ccccn2)cc1)NC(=O)[C@@H](NC(=O)OC)C(C)(C)C)C(C)(C)C` [ATAZANAVIR], the half-inhibitory concentration (IC50) in [1] turned out to be 750 nM; in experiment [3] it was 3.5 nM; in experiment [5] it was 600 nM; in experiment [6], 2500 nM; in experiment [7], 350 nM; in experiment [9], 280 nM. Moreover, the IC50 turned out to be 3300 nM in experiment [10], 430 nM in experiment [11] and 105 nM in experiment [13]. Moreover, the Ki in [2] is 171 nM; in experiment [4], 2.8 nM; in experiment [8] it was under 0.1 nM; in [12], 84 nM.
